Experimental data as given in ChEMBL document CHEMBL4014343 (J Med Chem, 2017).
The source made the active and inactive calls. The calls are words filed in the database; no cut-off is given here.

How the values were obtained:
EKVX = experiment: Growth inhibition of human EKVX cells incubated for 48 hrs by sulforhodamine B assay; assay type: functional, cell-based
[1] = biological target: Cyclin-dependent kinase 2/cyclin E1 (Homo sapiens) (UniProt P24864+P24941); experiment: Inhibition of recombinant human N-terminal GST-tagged CDK2 (M1 to L298 residues)/Cyclin E1 (M1 to A395 residues) expressed in sf9 cells at 1 uM using RB-CTF as substrate by filter binding assay
Procedure, shortened: (§1)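 Single-point profiling at 1 μM in a 22-kinase panel, performed externally by ProQinase; activity read as residual percent of control.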

COLO 205 = experiment: Growth inhibition of human COLO205 cells incubated for 48 hrs by sulforhodamine B assay; assay type: functional, cell-based
OVCAR-5 = experiment: Growth inhibition of human OVCAR5 cells incubated for 48 hrs by sulforhodamine B assay; assay type: functional, cell-based
NCI/ADR-RES = experiment: Growth inhibition of human NCI/ADR-RES cells incubated for 48 hrs by sulforhodamine B assay; assay type: functional, cell-based
SR = experiment: Growth inhibition of human SR cells incubated for 48 hrs by sulforhodamine B assay; assay type: functional, cell-based
Procedure, shortened: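 NCI-60 panel growth inhibition, run by the U.S. National Cancer Institute; GI50 values are means of two test series.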

[2] = biological target: Glycogen synthase kinase-3 beta (Homo sapiens, UniProt P49841); experiment: Inhibition of human N-terminal GST/His6-tagged GSK3beta (M1 to T420 residues) expressed in baculovirus infected sf9 cells at 1 uM using RBER-IRStide as substrate by filter binding assay; procedure, shortened: as §1
[3] = biological target: Fibroblast growth factor receptor 1 (Homo sapiens) (UniProt P11362); experiment: Inhibition of human N-terminal GST/His6-tagged FGFR1 (G400 to R820 residues) expressed in baculovirus infected sf9 cells at 1 uM using Poly(Glu,Tyr)4:1 as substrate by filter binding assay; procedure, shortened: as §1
786-0 = experiment: Growth inhibition of human 786-0 cells incubated for 48 hrs by sulforhodamine B assay; assay type: functional, cell-based
CAKI-1 = experiment: Growth inhibition of human Caki1 cells incubated for 48 hrs by sulforhodamine B assay; assay type: functional, cell-based
[4] = biological target: Insulin-like growth factor 1 receptor (Homo sapiens, UniProt P08069); experiment: Inhibition of IGF1R in human MCF7 cells assessed as reduction in Akt phosphorylation at Ser473 residue after 24 hrs by immunoblot analysis; assay type: cell-based
Procedure, shortened: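 Cells in their medium with 10% FBS exposed to rising concentrations for 24 h; whole-cell lysates immunoblotted for p-Akt (S473) and total Akt; PI3K inhibitor at 10 μM as positive control.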

SK-MEL-28 = experiment: Growth inhibition of human SK-MEL-28 cells incubated for 48 hrs by sulforhodamine B assay; assay type: functional, cell-based

Fibroblast growth factor receptor 1 (Homo sapiens), sequence (P11362 22-822 limits assumed): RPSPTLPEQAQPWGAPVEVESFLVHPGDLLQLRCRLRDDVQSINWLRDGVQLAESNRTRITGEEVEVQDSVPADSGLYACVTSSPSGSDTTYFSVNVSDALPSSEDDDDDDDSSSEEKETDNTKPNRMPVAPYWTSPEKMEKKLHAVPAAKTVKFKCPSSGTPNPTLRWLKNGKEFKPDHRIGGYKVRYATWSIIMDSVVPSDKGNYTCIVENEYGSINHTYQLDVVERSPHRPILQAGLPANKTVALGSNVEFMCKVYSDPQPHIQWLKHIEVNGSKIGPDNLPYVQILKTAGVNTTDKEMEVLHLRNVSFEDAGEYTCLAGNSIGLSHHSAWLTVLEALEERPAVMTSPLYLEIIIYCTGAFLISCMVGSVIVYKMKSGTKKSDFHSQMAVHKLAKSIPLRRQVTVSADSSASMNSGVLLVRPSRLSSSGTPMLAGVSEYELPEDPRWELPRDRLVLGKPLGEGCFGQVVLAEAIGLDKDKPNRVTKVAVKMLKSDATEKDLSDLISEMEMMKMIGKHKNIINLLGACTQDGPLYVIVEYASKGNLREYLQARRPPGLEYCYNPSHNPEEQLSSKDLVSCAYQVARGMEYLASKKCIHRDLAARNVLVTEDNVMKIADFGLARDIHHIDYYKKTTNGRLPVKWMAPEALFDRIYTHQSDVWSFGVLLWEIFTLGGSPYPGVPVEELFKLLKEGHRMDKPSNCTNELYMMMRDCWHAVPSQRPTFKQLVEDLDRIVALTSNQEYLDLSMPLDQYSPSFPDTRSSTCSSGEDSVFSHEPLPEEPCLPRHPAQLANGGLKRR
Insulin-like growth factor 1 receptor, sequence (P08069 31-736 limits assumed): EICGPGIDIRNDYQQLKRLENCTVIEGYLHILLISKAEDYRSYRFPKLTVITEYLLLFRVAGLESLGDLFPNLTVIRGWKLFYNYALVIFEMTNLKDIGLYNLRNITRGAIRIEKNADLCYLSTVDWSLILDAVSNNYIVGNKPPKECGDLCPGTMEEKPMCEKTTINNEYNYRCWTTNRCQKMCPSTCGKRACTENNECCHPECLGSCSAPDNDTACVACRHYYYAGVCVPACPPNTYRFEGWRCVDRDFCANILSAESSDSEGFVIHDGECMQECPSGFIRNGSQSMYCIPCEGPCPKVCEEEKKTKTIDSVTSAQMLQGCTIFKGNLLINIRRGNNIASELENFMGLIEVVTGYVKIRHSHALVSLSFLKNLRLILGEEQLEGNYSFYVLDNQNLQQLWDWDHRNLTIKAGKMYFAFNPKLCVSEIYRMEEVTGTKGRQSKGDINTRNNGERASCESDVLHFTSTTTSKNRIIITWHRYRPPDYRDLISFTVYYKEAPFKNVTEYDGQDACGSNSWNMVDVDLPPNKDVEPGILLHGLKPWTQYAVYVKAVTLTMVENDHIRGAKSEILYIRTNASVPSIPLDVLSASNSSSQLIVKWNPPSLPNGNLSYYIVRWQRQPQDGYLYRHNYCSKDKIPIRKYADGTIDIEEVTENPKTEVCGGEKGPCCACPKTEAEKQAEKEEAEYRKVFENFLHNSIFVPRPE
Insulin-like growth factor 1 receptor, sequence (P08069 741-1367 limits assumed): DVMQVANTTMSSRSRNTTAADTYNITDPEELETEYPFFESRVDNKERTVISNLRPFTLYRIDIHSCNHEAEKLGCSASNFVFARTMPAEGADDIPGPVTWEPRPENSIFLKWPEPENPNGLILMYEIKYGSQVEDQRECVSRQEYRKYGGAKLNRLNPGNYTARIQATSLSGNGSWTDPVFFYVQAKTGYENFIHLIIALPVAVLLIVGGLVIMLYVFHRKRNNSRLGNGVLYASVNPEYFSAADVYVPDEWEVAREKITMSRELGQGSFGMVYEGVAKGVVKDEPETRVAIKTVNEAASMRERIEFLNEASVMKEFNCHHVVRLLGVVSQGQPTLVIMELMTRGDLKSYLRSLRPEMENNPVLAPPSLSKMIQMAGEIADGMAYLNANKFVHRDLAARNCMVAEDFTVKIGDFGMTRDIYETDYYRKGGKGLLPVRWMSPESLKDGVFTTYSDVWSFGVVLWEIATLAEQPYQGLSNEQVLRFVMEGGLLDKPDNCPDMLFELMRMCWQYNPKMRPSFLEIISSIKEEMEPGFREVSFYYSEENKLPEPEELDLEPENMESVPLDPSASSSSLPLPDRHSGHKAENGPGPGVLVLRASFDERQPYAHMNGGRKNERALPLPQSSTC
Glycogen synthase kinase-3 beta, sequence (P49841 whole entry, looked up, the tested form may be a part): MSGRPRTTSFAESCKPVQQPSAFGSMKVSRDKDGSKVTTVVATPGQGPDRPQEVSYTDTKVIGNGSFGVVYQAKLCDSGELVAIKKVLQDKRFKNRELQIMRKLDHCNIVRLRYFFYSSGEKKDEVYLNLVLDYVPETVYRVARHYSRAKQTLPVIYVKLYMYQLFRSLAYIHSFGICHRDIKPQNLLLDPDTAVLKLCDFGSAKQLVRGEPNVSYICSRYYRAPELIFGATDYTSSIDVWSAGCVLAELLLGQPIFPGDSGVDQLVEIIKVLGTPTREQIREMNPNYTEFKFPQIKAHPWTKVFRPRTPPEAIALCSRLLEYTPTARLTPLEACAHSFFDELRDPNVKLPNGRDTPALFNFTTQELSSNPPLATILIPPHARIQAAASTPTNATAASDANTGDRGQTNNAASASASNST

Compound: CN1CCN(CCO/N=C2/C(=C3/C(=O)Nc4ccccc43)Nc3ccccc32)CC1
- growth inhibition (GI) (EKVX): Active
- inhibition [1]: inactive
- growth inhibition (GI) (COLO 205): Active
- growth inhibition (GI) (OVCAR-5): Active
- growth inhibition (GI) (NCI/ADR-RES): Active
- growth inhibition (GI) (SR): Active
- inhibition [2]: inactive
- inhibition [3]: inactive
- growth inhibition (GI) (786-0): Active
- growth inhibition (GI) (CAKI-1): Active
- inhibition [4]: Dose-dependent effect
- growth inhibition (GI) (SK-MEL-28): Active
